Source: ChEMBL document CHEMBL4145497, “Discovery of 2-aminothiazolyl berberine derivatives as effectively antibacterial agents toward clinically drug-resistant Gram-negative Acinetobacter baumanii” (Eur J Med Chem, 2018)
In brackets after ≈: the same amount, converted by molar mass. Activity calls are given as the source filed them. No cut-off for these calls is given here.

Key:
Micrococcus luteus = experiment: Antibacterial activity against Micrococcus luteus ATCC 4698 after 18 to 24 hrs by CLSI two fold serial dilution method; assay type: functional
Aspergillus fumigatus = experiment: Antifungal activity against drug-resistant Aspergillus fumigatus by CLSI two fold serial dilution method; assay type: functional
Bacillus subtilis = experiment: Antibacterial activity against Bacillus subtilis ATCC 21216 after 18 to 24 hrs by CLSI two fold serial dilution method; assay type: functional
Candida parapsilosis = experiment: Antifungal activity against Candida parapsilosis ATCC 22019 by CLSI two fold serial dilution method; assay type: functional; conditions: Lodderomyces parapsilosis
Cyberlindnera jadinii = experiment: Antifungal activity against Candida utilis ATCC 9950 by CLSI two fold serial dilution method; assay type: functional; conditions: Williopsis jadinii
Acinetobacter baumannii [1] = experiment: Antibacterial activity against drug-resistant Acinetobacter baumannii after 18 to 24 hrs by CLSI two fold serial dilution method; assay type: functional
Saccharomyces cerevisiae = experiment: Antifungal activity against Saccharomyces cerevisiae ATCC 9763 by CLSI two fold serial dilution method; assay type: functional
Pichia norvegensis = experiment: Antifungal activity against Candida mycoderma ATCC 96918 by CLSI two fold serial dilution method; assay type: functional
Staphylococcus aureus [2] = experiment: Antibacterial activity against methicillin-resistant Staphylococcus aureus N315 after 18 to 24 hrs by CLSI two fold serial dilution method; assay type: functional
Pseudomonas aeruginosa [3] = experiment: Antibacterial activity against drug-resistant Pseudomonas aeruginosa after 18 to 24 hrs by CLSI two fold serial dilution method; assay type: functional
Candida tropicalis = experiment: Antifungal activity against drug-resistant Candida tropicalis by CLSI two fold serial dilution method; assay type: functional
Candida albicans [4] = experiment: Antifungal activity against drug-resistant Candida albicans by CLSI two fold serial dilution method; assay type: functional
Staphylococcus aureus [5] = experiment: Antibacterial activity against Staphylococcus aureus ATCC 25923 after 18 to 24 hrs by CLSI two fold serial dilution method; assay type: functional
Escherichia coli [6] = experiment: Antibacterial activity against Escherichia coli DH52 after 18 to 24 hrs by CLSI two fold serial dilution method; assay type: functional
Aspergillus flavus [7] = experiment: Antifungal activity against Aspergillus flavus ATCC 204304 by CLSI two fold serial dilution method; assay type: functional
Enterococcus faecalis [8] = experiment: Antibacterial activity against drug-resistant Enterococcus faecalis after 18 to 24 hrs by CLSI two fold serial dilution method; assay type: functional
Escherichia coli [9] = experiment: Antibacterial activity against drug-resistant Escherichia coli after 18 to 24 hrs by CLSI two fold serial dilution method; assay type: functional
Escherichia coli [10] = experiment: Potency index, ratio of norfloxacin MIC to compound MIC for antibacterial activity against Escherichia coli DH52; assay type: functional
Klebsiella pneumoniae [11] = experiment: Antibacterial activity against drug-resistant Klebsiella pneumoniae after 18 to 24 hrs by CLSI two fold serial dilution method; assay type: functional
Pseudomonas aeruginosa [12] = experiment: Antibacterial activity against Pseudomonas aeruginosa ATCC 27853 after 18 to 24 hrs by CLSI two fold serial dilution method; assay type: functional
Candida albicans [13] = experiment: Antifungal activity against Candida albicans ATCC 76615 by CLSI two fold serial dilution method; assay type: functional
Staphylococcus aureus [14] = experiment: Potentiation of norfloxacin-mediated antibacterial activity against methicillin-resistant Staphylococcus aureus N315 after 18 to 24 hrs by two fold dilution checkerboard method relative to control; assay type: functional
Pseudomonas aeruginosa [15] = experiment: Antibacterial activity against drug-resistant Pseudomonas aeruginosa after 18 to 24 hrs in presence of norfloxacin by two fold dilution checkerboard method; assay type: functional
Klebsiella pneumoniae [16] = experiment: Antibacterial activity against drug-resistant Klebsiella pneumoniae after 18 to 24 hrs in presence of norfloxacin by two fold dilution checkerboard method; assay type: functional
Acinetobacter baumannii [17] = experiment: Synergistic antibacterial activity against drug-resistant Acinetobacter baumannii assessed as FIC index in presence of norfloxacin by two fold dilution checkerboard method; assay type: functional
DNA [18] = experiment: Binding affinity to drug-resistant Acinetobacter baumanii DNA by UV-vis spectroscopic analysis; assay type: nucleic-acid assay; conditions: Acinetobacter baumannii
How it was run: (§1)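 Genomic DNA was isolated from drug-resistant A. baumanii by spin-column extraction after proteinase K lysis at 70 °C. DNA concentration was taken from A260 using ε260 = 6600 L·mol−1·cm−1, expressed as phosphate molarity, and purity was checked by A260/A280 and gel. UV-vis spectra were recorded at a fixed DNA concentration of 8.12×10^-4 mol/L with increasing compound.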

[19] = Aqueous solubility of the compound in phosphate buffer at pH 7.4 after 3 hrs by UV detection assay; assay type: physicochemical
How it was run: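 Water solubility measured at physiological pH, with berberine as the control.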

DNA [20] = experiment: Inhibition of neutral red binding to drug-resistant Acinetobacter baumanii DNA up to 2.5 10^-5mol/L by UV-vis spectroscopic analysis; assay type: nucleic-acid assay; conditions: Acinetobacter baumannii
How it was run: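 Neutral red competition with genomic DNA from drug-resistant A. baumanii, extracted by spin column after proteinase K lysis. UV-vis absorbance near 460 nm was followed as compound concentration increased in the neutral red–DNA system.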

DNA [21] = experiment: Induction of drug-resistant Acinetobacter baumanii DNA cleavage at 50 uM after 6 hrs by ethidium bromide staining based agarose gel electrophoresis method; assay type: nucleic-acid assay; conditions: Acinetobacter baumannii
How it was run: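 Spin-column-isolated genomic DNA from drug-resistant A. baumanii (1.31×10^-6 mol/L) was incubated with compound (50 μM) in 50 mM Tris-HCl/50 mM NaCl, pH 7.4, at 37 °C for 6 h. Agarose gel electrophoresis was run against DNA-alone and DNA-plus-buffer lanes.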

Enterococcus faecalis [22] = experiment: Antibacterial activity against drug-resistant Enterococcus faecalis after 18 to 24 hrs in presence of norfloxacin by two fold dilution checkerboard method; assay type: functional
Acinetobacter baumannii [23] = experiment: Antibacterial activity against drug-resistant Acinetobacter baumannii at 0.7 ug/ml measured 12 hrs post 10 serial passages; assay type: functional, organism-based
Staphylococcus aureus [24] = experiment: Antibacterial activity against methicillin-resistant Staphylococcus aureus N315 after 18 to 24 hrs in presence of norfloxacin by two fold dilution checkerboard method; assay type: functional
Staphylococcus aureus [25] = experiment: Potentiation of norfloxacin-mediated antibacterial activity against methicillin-resistant Staphylococcus aureus N315 assessed as norfloxacin MIC after 18 to 24 hrs by two fold dilution checkerboard method (reference value: 0.03 umol/ml); assay type: functional
Enterococcus faecalis [26] = experiment: Potentiation of norfloxacin-mediated antibacterial activity against drug-resistant Enterococcus faecalis assessed as norfloxacin MIC after 18 to 24 hrs by two fold dilution checkerboard method (reference value: 0.8 umol/ml); assay type: functional
DNA [27] = experiment: Binding affinity to drug-resistant Acinetobacter baumanii DNA assessed as hyperchromic effect up to 2.5 10^-5mol/L by UV-vis spectroscopic analysis; assay type: nucleic-acid assay; conditions: Acinetobacter baumannii; how it was run: as §1
Enterococcus faecalis [28] = experiment: Additive antibacterial activity against drug-resistant Enterococcus faecalis assessed as FIC index in presence of norfloxacin by two fold dilution checkerboard method; assay type: functional
Staphylococcus aureus [29] = experiment: Ratio of MIC for methicillin-resistant Staphylococcus aureus N315 in absence of norfloxacin to MIC for methicillin-resistant Staphylococcus aureus N315 in presence of norfloxacin; assay type: functional
Escherichia coli [30] = experiment: Antibacterial activity against drug-resistant Escherichia coli after 18 to 24 hrs in presence of norfloxacin by two fold dilution checkerboard method; assay type: functional
Klebsiella pneumoniae [31] = experiment: Potentiation of norfloxacin-mediated antibacterial activity against drug-resistant Klebsiella pneumoniae assessed as norfloxacin MIC after 18 to 24 hrs by two fold dilution checkerboard method (reference value: 0.8 umol/ml); assay type: functional
Aspergillus flavus [32] = experiment: Potency index, ratio of fluconazole MIC to compound MIC for antibacterial activity against Aspergillus flavus ATCC 204304; assay type: functional
Escherichia coli [33] = experiment: Synergistic antibacterial activity against drug-resistant Escherichia coli assessed as FIC index in presence of norfloxacin by two fold dilution checkerboard method; assay type: functional
Klebsiella pneumoniae [34] = experiment: Synergistic antibacterial activity against drug-resistant Klebsiella pneumoniae assessed as FIC index in presence of norfloxacin by two fold dilution checkerboard method; assay type: functional
Staphylococcus aureus [35] = experiment: Synergistic antibacterial activity against methicillin-resistant Staphylococcus aureus N315 assessed as FIC index in presence of norfloxacin by two fold dilution checkerboard method; assay type: functional
Pseudomonas aeruginosa [36] = experiment: Potentiation of norfloxacin-mediated antibacterial activity against drug-resistant Pseudomonas aeruginosa assessed as norfloxacin MIC after 18 to 24 hrs by two fold dilution checkerboard method (reference value: 1.6 umol/ml); assay type: functional
Pseudomonas aeruginosa [37] = experiment: Synergistic antibacterial activity against drug-resistant Pseudomonas aeruginosa assessed as FIC index in presence of norfloxacin by two fold dilution checkerboard method; assay type: functional
Acinetobacter baumannii [38] = experiment: Bactericidal activity against drug-resistant Acinetobacter baumannii assessed as reduction in number of viable bacterial load at 8 nmol/ml with in 2 hrs by time kill assay; assay type: functional
[39] = Cytotoxicity against human LO2 cells assessed as cell viability at 1.5625 to 100 ug/ml after 48 hrs by MTT assay relative to control; assay type: cell-based, L02; conditions: read-out: Activity
How it was run: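 Human hepatocyte LO2 cells exposed to compound across a concentration range for 48 h; viability read by colorimetric MTT assay; standard deviation from three independent experiments.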

Acinetobacter baumannii [40] = experiment: Potentiation of norfloxacin-mediated antibacterial activity against drug-resistant Acinetobacter baumannii assessed as norfloxacin MIC after 18 to 24 hrs by two fold dilution checkerboard method (reference value: 0.8 umol/ml); assay type: functional
Acinetobacter baumannii [41] = experiment: Antibacterial activity against drug-resistant Acinetobacter baumannii after 18 to 24 hrs in presence of norfloxacin by two fold dilution checkerboard method; assay type: functional
Acinetobacter baumannii [42] = experiment: Induction of membrane permeabilization in drug-resistant Acinetobacter baumannii at 0.024 umol/ml incubated for 1 hr measured up to 120 mins by propidium iodide staining-based fluorescence spectra analysis; assay type: functional, organism-based
Escherichia coli [43] = experiment: Potentiation of norfloxacin-mediated antibacterial activity against drug-resistant Escherichia coli assessed as norfloxacin MIC after 18 to 24 hrs by two fold dilution checkerboard method (reference value: 1.6 umol/ml); assay type: functional

CCCCCCOc1c(OC)cc(/C=N/NC(N)=S)c2c1CN1CCc3cc4c(cc3C1C2)OCO4 (stereo not drawn)
MIC (Micrococcus luteus): 250 µM (≈ 128 µg/mL) | MIC (Aspergillus fumigatus): 130 µM (≈ 66.4 µg/mL) | MIC (Bacillus subtilis): 130 µM (≈ 66.4 µg/mL) | MIC (Candida parapsilosis): 60 µM (≈ 30.6 µg/mL) | MIC (Cyberlindnera jadinii): 250 µM (≈ 128 µg/mL) | MIC (Acinetobacter baumannii [1]): 60 µM (≈ 30.6 µg/mL) | MIC (Saccharomyces cerevisiae): 500 µM (≈ 255 µg/mL) | MIC (Pichia norvegensis): 250 µM (≈ 128 µg/mL) | MIC (Staphylococcus aureus [2]): 130 µM (≈ 66.4 µg/mL) | MIC (Pseudomonas aeruginosa [3]): 60 µM (≈ 30.6 µg/mL) | MIC (Candida tropicalis): 60 µM (≈ 30.6 µg/mL) | MIC (Candida albicans [4]): 60 µM (≈ 30.6 µg/mL) | MIC (Staphylococcus aureus [5]): 130 µM (≈ 66.4 µg/mL) | MIC (Escherichia coli [6]): 30 µM (≈ 15.3 µg/mL) | MIC (Aspergillus flavus [7]): 250 µM (≈ 128 µg/mL) | MIC (Enterococcus faecalis [8]): 30 µM (≈ 15.3 µg/mL) | MIC (Escherichia coli [9]): 30 µM (≈ 15.3 µg/mL) | Ratio (Escherichia coli [10]): 53 | MIC (Klebsiella pneumoniae [11]): 130 µM (≈ 66.4 µg/mL) | MIC (Pseudomonas aeruginosa [12]): 60 µM (≈ 30.6 µg/mL) | MIC (Candida albicans [13]): 60 µM (≈ 30.6 µg/mL)

CCCCCCOc1c(OC)cc(/C=N/Nc2nccs2)c2c1CN1CCc3cc4c(cc3C1C2)OCO4 (stereo not drawn)
fold change (FC) (Staphylococcus aureus [14]): 4 | MIC (Pseudomonas aeruginosa [15]): 25 µM | MIC (Micrococcus luteus): 60 µM (≈ 32.1 µg/mL) | MIC (Klebsiella pneumoniae [16]): 30 µM | fractional inhibitory concentration index (FICI) (Acinetobacter baumannii [17]): 0.31 | MIC (Bacillus subtilis): 120 µM (≈ 64.2 µg/mL) | MIC (Candida parapsilosis): 4 µM (≈ 2.14 µg/mL) | K (DNA [18]): 2.54 ×10³ L/mol | solubility at 3 h [19]: 1420 µg/mL (≈ 2660 µM) | inhibition (DNA [20]): Active | Activity (DNA [21]): Active | MIC (Cyberlindnera jadinii): 120 µM (≈ 64.2 µg/mL) | MIC (Enterococcus faecalis [22]): 15 µM | MIC (Saccharomyces cerevisiae): 60 µM (≈ 32.1 µg/mL) | Activity (Acinetobacter baumannii [23]): Active | MIC (Pichia norvegensis): 30 µM (≈ 16 µg/mL) | MIC (Staphylococcus aureus [2]): 7 to 30 µM (≈ 3.74 to 16 µg/mL) | MIC (Staphylococcus aureus [24]): 7 µM | MIC (Staphylococcus aureus [25]): 6 µM | MIC (Enterococcus faecalis [26]): 50 µM | MIC (Staphylococcus aureus [5]): 30 µM (≈ 16 µg/mL) | Activity (DNA [27]): Active | fractional inhibitory concentration index (FICI) (Enterococcus faecalis [28]): 0.56 | Ratio (Staphylococcus aureus [29]): 4 | MIC (Escherichia coli [6]): 60 µM (≈ 32.1 µg/mL) | MIC (Escherichia coli [30]): 30 µM | MIC (Klebsiella pneumoniae [31]): 100 µM | MIC (Aspergillus flavus [7]): 60 µM (≈ 32.1 µg/mL) | Ratio (Aspergillus flavus [32]): 14 | fractional inhibitory concentration index (FICI) (Escherichia coli [33]): 0.31 | fractional inhibitory concentration index (FICI) (Klebsiella pneumoniae [34]): 0.38 | fractional inhibitory concentration index (FICI) (Staphylococcus aureus [35]): 0.5 | MIC (Pseudomonas aeruginosa [36]): 50 µM | fractional inhibitory concentration index (FICI) (Pseudomonas aeruginosa [37]): 0.45 | Activity (Acinetobacter baumannii [38]): >3 deltalog10CFU/ml | MIC (Pseudomonas aeruginosa [12]): 60 µM (≈ 32.1 µg/mL) | viability at 48 h [39]: > 70.7% | MIC (Acinetobacter baumannii [40]): 50 µM | MIC (Acinetobacter baumannii [41]): 0.5 µM | Activity (Acinetobacter baumannii [42]): Active | MIC (Candida albicans [13]): 30 µM (≈ 16 µg/mL) | MIC (Escherichia coli [43]): 100 µM
